Bioassay records (PubChem BioAssay)
MC4R antag cAMP: human MC4R antagonism in cAMP assay | MC4R-expressing cells, MTII-stimulated cAMP, LANCE TR-FRET | inhibition, % at 6.5 µM | 0.48% of 360,000 active | P32245;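 active means inhibition above its plate's cutoff, the mean of tested wells on that plate plus 3 SD, cut at about 29% in these data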;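 further: 0% = Melanotan II alone and 100% = Melanotan II plus saturating MCL0020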
Target sequence (P32245 whole entry, looked up): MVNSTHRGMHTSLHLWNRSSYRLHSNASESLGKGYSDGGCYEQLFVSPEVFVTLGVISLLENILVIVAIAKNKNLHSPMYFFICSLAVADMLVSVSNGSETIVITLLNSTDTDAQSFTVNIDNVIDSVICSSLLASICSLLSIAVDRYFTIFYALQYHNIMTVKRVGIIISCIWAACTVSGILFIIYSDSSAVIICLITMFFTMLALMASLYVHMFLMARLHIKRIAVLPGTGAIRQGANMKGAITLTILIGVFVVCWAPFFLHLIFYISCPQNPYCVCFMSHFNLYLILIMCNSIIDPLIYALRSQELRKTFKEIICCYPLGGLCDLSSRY
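Assay system: U2OS-MC4R stable cell line; Also added: Melanotan II; Technique: Eu-cAMP/anti-cAMP TR-FRET, emission 671 nm; Times: 30-min compound, 1-h challenge, 1-h detection, room temperature.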
TMEM16A inh: blocks the mouse calcium-activated chloride channel TMEM16A; Q8BHY3; HEK293 TMEM16A/YFP iodide influx fluorescence, ionomycin; normalized B-score (activity score, 25-100; higher = stronger inhibition) at 10 µM; 1.2% of 310,000 active;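 active means ratio plate-corrected score three or more library SD toward inhibition, starting fluorescence score within five deviations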;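 further: score derived from kinetic fluorescence span divided by baseline fluorescence per well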
CSC inhib: cancer stem cell inhibition | cancer stem cell-like cells viability, luminescence | inhibition, % at 7.5 µM | 1.1% of 300,000 active; in the data active means inhibition above about 75%; tested in HMLE shEcad cells
MC4R ag barr: human MC4R agonism via beta-arrestin; P32245; U2OS MC4R beta-arrestin complementation, luminescence; percent of melanotan II response, DMSO zero; activation, % at 8.9 µM; 0.98% of 360,000 active; AID 540308;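 active means activation above a per-plate cutoff, the mean activation of sample wells on that plate plus 3 SD, cut at about 8% in these data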
Beta cell apopt: blocks beta cell apoptosis. protection from apoptosis, % (concentration not given with the values). INS-1E cytokine-induced death, ATP luminescence, 48 h; percent of positive-control rescue, neutral wells zero. 0.8% of 300,000 active;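 active means Every replicate reaches about 75%, or at least half do and their mean reaches it too, limit read from the data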;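 further: 0% = cytokine-treated negative control wells and 100% = positive control rescue; higher means more ATP so stronger rescue from cytokine killing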
ANO1 activ: mouse TMEM16A channel activation, primary screen. Q8BHY3. 0.3% of 340,000 active. B-score at 10 µM. HEK293 TMEM16A/YFP-H148Q/I152L, iodide quench fluorescence; active compounds read low. AID 623877;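 active means fluorescence-ratio B-score plate-corrected deviation score at least 3 library SD below zero, with starting fluorescence score within 5 deviations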;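 further: channel opened by trigger with iodide after compound preincubation; score built on the fluorescence ratio of max minus min over baseline; more negative score means more quench and so TMEM16A activation or potentiation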
* marks the source's active call; other numbers are inactive results. The list is not random: actives were taken first. Their share in the collection is about 3.8%.

For O=C1Nc2ccccc2S/C1=C/Nc1cccc(Cl)c1 the results were MC4R antag cAMP -3.7, TMEM16A inh inactive, CSC inhib 48.2, MC4R ag barr 13.2*, Beta cell apopt 13.5 and ANO1 activ inactive.
For Cc1ccc(OCc2ccc(C(=O)NN)o2)c([N+](=O)[O-])c1 the results were MC4R antag cAMP -10.2, TMEM16A inh inactive, CSC inhib 18.0, MC4R ag barr 6.6, Beta cell apopt 3.1 and ANO1 activ inactive.
`COc1cc(C(=O)NC(=S)NNC(=O)[C@H]2C[C@@H]2c2ccccc2)cc(OC)c1OC` gave MC4R antag cAMP -2.0, TMEM16A inh 25*, CSC inhib 6.4, MC4R ag barr 0.0, Beta cell apopt 4.2 and ANO1 activ inactive.
`NNC(=O)c1sccc1OCc1ccc(Cl)cc1Cl` gave MC4R antag cAMP 4.6, TMEM16A inh 25*, CSC inhib -4.2, MC4R ag barr -0.9 and ANO1 activ inactive.
`COc1cccc(/C=N/Nc2ncnc(Cl)c2N)c1O` gave MC4R antag cAMP -3.8, TMEM16A inh inactive, CSC inhib 156.5*, MC4R ag barr 0.2, Beta cell apopt 127.0* and ANO1 activ inactive.
For CN(C)N1C(N)=C(C#N)C(c2ccccc2)C2=C1CC(C)(C)CC2=O (stereo unspecified) the results were MC4R antag cAMP 1.7, TMEM16A inh inactive, CSC inhib -10.7, MC4R ag barr 0.5, Beta cell apopt 1.7 and ANO1 activ inactive.
Screening COc1ccc(C(=O)NNC(=S)NC(=O)C(C)(C)C)cc1 returned MC4R antag cAMP -9.1, TMEM16A inh 25*, CSC inhib 18.8, MC4R ag barr -6.6, Beta cell apopt 44.9 and ANO1 activ inactive.
Screening CC#CC[N+](C)(C)CCCCCCCC returned MC4R antag cAMP 20.7, TMEM16A inh inactive, CSC inhib 3.8, MC4R ag barr -0.3, Beta cell apopt 130.5* and ANO1 activ inactive.
COc1ccc(S(=O)(=O)NCC2CCCN(Cc3cn(C)nc3C)C2)cc1 (stereo unspecified) was read as MC4R antag cAMP 9.2, TMEM16A inh inactive, CSC inhib 17.0, MC4R ag barr 0.7, Beta cell apopt -3.2 and ANO1 activ inactive.
Screening Cc1cccc(S(=O)(=O)NC(=O)C2(C)CCN2C(=O)Cc2ccc(C(C)(C)C)cc2)c1 (stereo unspecified) returned MC4R antag cAMP 11.7 and MC4R ag barr -3.5.
CC1(C(=O)NC(=S)NNC(=O)c2ccncc2)CCCCC1 was read as MC4R antag cAMP 15.3, TMEM16A inh inactive, CSC inhib 0.6, MC4R ag barr -0.9 and ANO1 activ inactive.
Screening COC(=O)c1ccc(/C=C/c2c(-c3ccsc3)sc3ccccc23)cc1 returned MC4R antag cAMP -2.7, TMEM16A inh inactive, CSC inhib 94.2*, MC4R ag barr -1.2, Beta cell apopt -2.7 and ANO1 activ inactive.
Screening Cc1nnc(SCC(=O)NC(=O)Nc2ccc3c(c2)OCCO3)s1 returned MC4R antag cAMP 0.7, TMEM16A inh inactive, CSC inhib 1.8, MC4R ag barr 0.1, Beta cell apopt -5.3 and ANO1 activ inactive.
For COc1cccc2cc(C(N)=O)oc12 the results were MC4R antag cAMP 12.1, TMEM16A inh inactive, CSC inhib -0.8, MC4R ag barr -2.5, Beta cell apopt -6.4 and ANO1 activ inactive.
COc1ccc(Cn2c(O)c(C=Nc3ccc(OC)cc3)c3ccccc3c2=O)cc1 was read as MC4R antag cAMP -0.3, TMEM16A inh inactive, CSC inhib 23.4, MC4R ag barr -2.6, Beta cell apopt -2.6 and ANO1 activ inactive.
Screening CC1=C(CC(=O)c2ccc(Cl)cc2)C(=O)c2ccccc2C1=O returned MC4R antag cAMP -1.0, TMEM16A inh inactive, CSC inhib 41.2, MC4R ag barr 2.7, Beta cell apopt 98.9* and ANO1 activ inactive.
Screening NS(=O)(=O)c1ccc(CCNC(=O)CCCOc2ccccc2)cc1 returned MC4R antag cAMP -2.7, TMEM16A inh inactive, MC4R ag barr 1.5, Beta cell apopt -7.2 and ANO1 activ -4.61*.
`COc1cc(C#N)ccc1OCC(=O)Nc1cccc(S(=O)(=O)N(C)c2ccccc2)c1` gave MC4R antag cAMP 8.8 and MC4R ag barr 1.2.
Screening COc1ccc(-n2nnnc2/C=C\Nc2ccccc2C(=O)c2ccccc2)cc1 returned MC4R antag cAMP -1.3, TMEM16A inh inactive, CSC inhib 23.7, MC4R ag barr -0.8, Beta cell apopt 18.7 and ANO1 activ inactive.
For CC(C)[C@H](NC(=O)c1ccccc1F)C(=O)OCCN1C(=O)c2ccccc2C1=O the results were MC4R antag cAMP -2.7, CSC inhib 6.2, MC4R ag barr 1.2, Beta cell apopt -1.0 and ANO1 activ inactive.
`CCc1ccc(OCC(=O)Nc2ccc(S(=O)(=O)N3CCCC3)cc2)c(Br)c1` gave MC4R antag cAMP 13.9, TMEM16A inh inactive, CSC inhib 3.0, MC4R ag barr 21.2*, Beta cell apopt -7.8 and ANO1 activ inactive.
Screening Cc1ccc(COc2ccc(Br)cc2/C=N/O)cc1 returned MC4R antag cAMP -3.1, TMEM16A inh inactive, CSC inhib 77.7*, MC4R ag barr 0.4, Beta cell apopt -10.1 and ANO1 activ inactive.
For C#CCOCCOCCOCCNc1nc(N2CCN(C(=O)CCCCCCCCCCNC(=O)Cn3cc(CCCCCN)nn3)CC2)nc(N2CCN(C(=O)CCCCCCCCCCNC(=O)[C@H]([C@@H](C)CC)n3cc(CCCCCN)nn3)CC2)n1 the results were MC4R antag cAMP 11.2, TMEM16A inh 25*, CSC inhib -10.3, MC4R ag barr -0.1, Beta cell apopt 38.8 and ANO1 activ -13.5*.
CC(C)Cn1c(O)c(N=NC(=O)c2cccc(S(=O)(=O)N3CCCCC3)c2)c2ccccc21 was read as MC4R antag cAMP 1.2, TMEM16A inh inactive, CSC inhib 91.4*, MC4R ag barr -3.0, Beta cell apopt 37.5 and ANO1 activ inactive.
For Cc1ccc(Nc2nnc(SCn3nnc4ccccc4c3=O)s2)cc1 the results were MC4R antag cAMP -2.7, TMEM16A inh inactive, CSC inhib -0.3, MC4R ag barr -0.6, Beta cell apopt 0.7 and ANO1 activ inactive.
For COc1ccc(-c2[nH]c(-c3ccc4c(c3)OCO4)nc2-c2ccccc2)cc1 the results were MC4R antag cAMP -1.6, TMEM16A inh inactive, CSC inhib -2.4, MC4R ag barr 0.1, Beta cell apopt -0.7 and ANO1 activ inactive.
CCCCCCSc1ccc([C@H]2N[C@@](Cc3ccccc3)(C(=O)OC)[C@H]3C(=O)N(C)C(=O)[C@@H]23)cc1 was read as MC4R antag cAMP 10.9, TMEM16A inh inactive, CSC inhib 22.0, MC4R ag barr 0.3, Beta cell apopt 99.1* and ANO1 activ inactive.
